Measurements as given in ChEMBL document CHEMBL3585302, “Synthesis and antibacterial activities of cadiolides A, B and C and analogues” (Bioorg Med Chem, 2015).

What follows are compounds tested on Escherichia coli (assay: Antibacterial activity against Escherichia coli CECT 405 assessed as inhibition of microbial growth incubated for 18 hrs by 2-fold microtiter broth dilution method). Conditions: CECT 405, 18 h.
Format: functional, organism-based
Procedure, shortened: (§1)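 Compounds in DMSO, ten 2-fold serial dilutions (125 down to 0.24 µg/mL tested). Bacteria at OD620 = 0.001 in Nutrient Broth mixed 1:1 with dilutions. Incubated overnight (18 h) at 28°C or 37°C according to strain. Growth read turbidimetrically at OD620. MIC is the lowest concentration giving complete growth inhibition. Triplicate runs. Tetracycline as reference.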

Compound | MIC [µg/mL]
O=C1O/C(=C\c2cc(Br)c(O)c(Br)c2)C(c2cc(Br)c(O)c(Br)c2)=C1C(=O)c1cc(Br)c(O)c(Br)c1 [CADIOLIDE B] | 7.81
O=C1O/C(=C\c2cc(Br)c(O)c(Br)c2)C(c2cc(Br)c(O)c(Br)c2)=C1C(=O)c1ccc(O)c(Br)c1 | 1.95
O=C1O/C(=C\c2cc(Br)c(O)c(Br)c2)C(c2ccc(O)cc2)=C1C(=O)c1cc(Br)c(O)c(Br)c1 | 15.6
O=C1O/C(=C\c2ccc(O)c(Br)c2)C(c2ccc(O)c(Br)c2)=C1C(=O)c1ccc(O)cc1 | 15.6
O=C1O/C(=C\c2ccc(O)cc2)C(c2cc(Br)c(O)c(Br)c2)=C1C(=O)c1cc(Br)c(O)c(Br)c1 | 7.81

Each compound was assayed on Enterococcus faecalis (assay: Antibacterial activity against Enterococcus faecalis CECT 481 assessed as inhibition of microbial growth incubated for 18 hrs by 2-fold microtiter broth dilution method). Conditions: CECT 481, 18 h.
Format: functional, organism-based
Procedure, shortened: as §1

Compound | MIC [µg/mL]
O=C1O/C(=C\c2cc(Br)c(O)c(Br)c2)C(c2cc(Br)c(O)c(Br)c2)=C1C(=O)c1cc(Br)c(O)c(Br)c1 [CADIOLIDE B] | 7.81
O=C1O/C(=C\c2cc(Br)c(O)c(Br)c2)C(c2cc(Br)c(O)c(Br)c2)=C1C(=O)c1ccc(O)c(Br)c1 | 3.9
O=C1O/C(=C\c2cc(Br)c(O)c(Br)c2)C(c2ccc(O)cc2)=C1C(=O)c1cc(Br)c(O)c(Br)c1 | 15.6
O=C1O/C(=C\c2ccc(O)c(Br)c2)C(c2ccc(O)c(Br)c2)=C1C(=O)c1ccc(O)cc1 | 31.2
O=C1O/C(=C\c2ccc(O)cc2)C(c2cc(Br)c(O)c(Br)c2)=C1C(=O)c1cc(Br)c(O)c(Br)c1 | 7.81

What follows are compounds tested on Bacillus cereus (assay: Antibacterial activity against Bacillus cereus CECT 148 assessed as inhibition of microbial growth incubated for 18 hrs by 2-fold microtiter broth dilution method). Conditions: CECT 148, 18 h.
Format: functional, organism-based
Procedure, shortened: as §1

Compound | MIC [µg/mL]
O=C1O/C(=C\c2cc(Br)c(O)c(Br)c2)C(c2cc(Br)c(O)c(Br)c2)=C1C(=O)c1cc(Br)c(O)c(Br)c1 [CADIOLIDE B] | 7.81
O=C1O/C(=C\c2cc(Br)c(O)c(Br)c2)C(c2cc(Br)c(O)c(Br)c2)=C1C(=O)c1ccc(O)c(Br)c1 | 3.9
O=C1O/C(=C\c2cc(Br)c(O)c(Br)c2)C(c2ccc(O)cc2)=C1C(=O)c1cc(Br)c(O)c(Br)c1 | 15.6
O=C1O/C(=C\c2ccc(O)c(Br)c2)C(c2ccc(O)c(Br)c2)=C1C(=O)c1ccc(O)cc1 | 15.6
O=C1O/C(=C\c2ccc(O)cc2)C(c2cc(Br)c(O)c(Br)c2)=C1C(=O)c1cc(Br)c(O)c(Br)c1 | 7.81

What follows are compounds tested on Bacillus subtilis (assay: Antibacterial activity against Bacillus subtilis CECT 35 assessed as inhibition of microbial growth incubated for 18 hrs by 2-fold microtiter broth dilution method). Conditions: CECT 35, 18 h.
Format: functional, organism-based
Procedure, shortened: as §1

Compound | MIC [µg/mL]
O=C1O/C(=C\c2cc(Br)c(O)c(Br)c2)C(c2cc(Br)c(O)c(Br)c2)=C1C(=O)c1cc(Br)c(O)c(Br)c1 [CADIOLIDE B] | > 125
O=C1O/C(=C\c2cc(Br)c(O)c(Br)c2)C(c2cc(Br)c(O)c(Br)c2)=C1C(=O)c1ccc(O)c(Br)c1 | 125
O=C1O/C(=C\c2cc(Br)c(O)c(Br)c2)C(c2ccc(O)cc2)=C1C(=O)c1cc(Br)c(O)c(Br)c1 | 125
O=C1O/C(=C\c2ccc(O)c(Br)c2)C(c2ccc(O)c(Br)c2)=C1C(=O)c1ccc(O)cc1 | 125
O=C1O/C(=C\c2ccc(O)cc2)C(c2cc(Br)c(O)c(Br)c2)=C1C(=O)c1cc(Br)c(O)c(Br)c1 | 125

Each compound was assayed on Escherichia coli (assay: Antibacterial activity against Escherichia coli CECT 100 assessed as inhibition of microbial growth incubated for 18 hrs by 2-fold microtiter broth dilution method). Conditions: CECT 100, 18 h.
Format: functional, organism-based
Procedure, shortened: as §1

Compound | MIC [µg/mL]
O=C1O/C(=C\c2cc(Br)c(O)c(Br)c2)C(c2cc(Br)c(O)c(Br)c2)=C1C(=O)c1cc(Br)c(O)c(Br)c1 [CADIOLIDE B] | > 125
O=C1O/C(=C\c2cc(Br)c(O)c(Br)c2)C(c2cc(Br)c(O)c(Br)c2)=C1C(=O)c1ccc(O)c(Br)c1 | > 125
O=C1O/C(=C\c2cc(Br)c(O)c(Br)c2)C(c2ccc(O)cc2)=C1C(=O)c1cc(Br)c(O)c(Br)c1 | > 125
O=C1O/C(=C\c2ccc(O)c(Br)c2)C(c2ccc(O)c(Br)c2)=C1C(=O)c1ccc(O)cc1 | 15.6
O=C1O/C(=C\c2ccc(O)cc2)C(c2cc(Br)c(O)c(Br)c2)=C1C(=O)c1cc(Br)c(O)c(Br)c1 | > 125

What follows are compounds tested on Salmonella typhi (assay: Antibacterial activity against Salmonella typhi CECT 409 assessed as inhibition of microbial growth incubated for 18 hrs by 2-fold microtiter broth dilution method). Conditions: Salmonella enterica, CECT 409, 18 h.
Format: functional, organism-based, Salmonella enterica subsp. enterica serovar Typhi
Procedure, shortened: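 Compounds in DMSO, ten 2-fold serial dilutions (125 down to 0.24 µg/mL), mixed 1:1 with bacteria in Nutrient Broth at OD620 = 0.001. Incubated overnight (18 h) at 28 or 37 °C depending on strain. Growth read turbidimetrically at OD620; MIC is the lowest concentration completely inhibiting growth, per CLSI. Triplicate runs; tetracycline reference.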

Compound | MIC [µg/mL]
O=C1O/C(=C\c2cc(Br)c(O)c(Br)c2)C(c2cc(Br)c(O)c(Br)c2)=C1C(=O)c1cc(Br)c(O)c(Br)c1 [CADIOLIDE B] | 15.6
O=C1O/C(=C\c2cc(Br)c(O)c(Br)c2)C(c2cc(Br)c(O)c(Br)c2)=C1C(=O)c1ccc(O)c(Br)c1 | 3.9
O=C1O/C(=C\c2cc(Br)c(O)c(Br)c2)C(c2ccc(O)cc2)=C1C(=O)c1cc(Br)c(O)c(Br)c1 | 15.6
O=C1O/C(=C\c2ccc(O)c(Br)c2)C(c2ccc(O)c(Br)c2)=C1C(=O)c1ccc(O)cc1 | 31.2
O=C1O/C(=C\c2ccc(O)cc2)C(c2cc(Br)c(O)c(Br)c2)=C1C(=O)c1cc(Br)c(O)c(Br)c1 | 7.81

These compounds were tested on Pectobacterium carotovorum (assay: Antibacterial activity against Erwinia carotovora CECT 225 assessed as inhibition of microbial growth incubated for 18 hrs by 2-fold microtiter broth dilution method). Conditions: CECT 225, 18 h.
Format: functional, organism-based
Procedure, shortened: as §1

Compound | MIC [µg/mL]
O=C1O/C(=C\c2cc(Br)c(O)c(Br)c2)C(c2cc(Br)c(O)c(Br)c2)=C1C(=O)c1cc(Br)c(O)c(Br)c1 [CADIOLIDE B] | > 125
O=C1O/C(=C\c2cc(Br)c(O)c(Br)c2)C(c2cc(Br)c(O)c(Br)c2)=C1C(=O)c1ccc(O)c(Br)c1 | 125
O=C1O/C(=C\c2cc(Br)c(O)c(Br)c2)C(c2ccc(O)cc2)=C1C(=O)c1cc(Br)c(O)c(Br)c1 | 125
O=C1O/C(=C\c2ccc(O)c(Br)c2)C(c2ccc(O)c(Br)c2)=C1C(=O)c1ccc(O)cc1 | 125
O=C1O/C(=C\c2ccc(O)cc2)C(c2cc(Br)c(O)c(Br)c2)=C1C(=O)c1cc(Br)c(O)c(Br)c1 | 125

What follows are compounds tested on Staphylococcus aureus (assay: Antibacterial activity against Staphylococcus aureus CECT 86 assessed as inhibition of microbial growth incubated for 18 hrs by 2-fold microtiter broth dilution method). Conditions: CECT 86, 18 h.
Format: functional, organism-based
Procedure, shortened: as §1

Compound | MIC [µg/mL]
O=C1O/C(=C\c2cc(Br)c(O)c(Br)c2)C(c2cc(Br)c(O)c(Br)c2)=C1C(=O)c1cc(Br)c(O)c(Br)c1 [CADIOLIDE B] | 7.81
O=C1O/C(=C\c2cc(Br)c(O)c(Br)c2)C(c2cc(Br)c(O)c(Br)c2)=C1C(=O)c1ccc(O)c(Br)c1 | 3.9
O=C1O/C(=C\c2cc(Br)c(O)c(Br)c2)C(c2ccc(O)cc2)=C1C(=O)c1cc(Br)c(O)c(Br)c1 | 15.6
O=C1O/C(=C\c2ccc(O)c(Br)c2)C(c2ccc(O)c(Br)c2)=C1C(=O)c1ccc(O)cc1 | 31.2
O=C1O/C(=C\c2ccc(O)cc2)C(c2cc(Br)c(O)c(Br)c2)=C1C(=O)c1cc(Br)c(O)c(Br)c1 | 7.81
